In ChEMBL document CHEMBL1817556, “Substituted lactam and cyclic azahemiacetals modulate Pseudomonas aeruginosa quorum sensing” (Bioorg Med Chem, 2011):

Target: 3-(3-hydroxydecanoyloxy)decanoate synthase (Pseudomonas aeruginosa (strain ATCC 15692 / PAO1 / 1C / PRS 101 / LMG12228)) (UniProt Q51559)
Test: Modulation of Pseudomonas aeruginosa lacZ-fused rhlA expressed in Escherichia coli DH5alpha co-expressing Ptac-rhlR at 0.002 mM after 4 hrs by beta-galactosidase assay relative to control
Outline: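 E. coli DH5α carrying pECP61.5 (Ptac-rhlR plus PrhlA-lacZ) was grown overnight in LB with ampicillin 100 μg/ml and diluted to OD600 0.150. It was induced with 1 mM IPTG, and 2 μM C4-HSL plus compound or DMSO were added at OD600 1.0. Cultures were shaken 4 h at 37°C and β-galactosidase read in Miller units. Activity is % of solvent control, triplicates, ≥2 biological repeats, paired two-tailed t-test.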

SMILES: CCCC(=O)N[C@H]1CCOC1=O
- Activity: 100%
